Legend:
[1] = biological target: Cyclin-dependent kinase 15 (Homo sapiens) (UniProt Q96Q40); test: Inhibition of PFTAIRE2 at 1 uM
[2] = biological target: Dual specificity protein kinase CLK4 (Homo sapiens) (UniProt Q9HAZ1); test: Inhibition of CLK4 at 1 uM
Procedure, shortened: (§1)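 Single-concentration screen using Ambit Bioscience KINOMEscan technology across a panel of 250–400 kinases. Per-kinase inhibition from this screen was summarized as S(90), the fraction of kinases inhibited by more than 90%.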

[3] = biological target: Cyclin-dependent kinase-like 3 (Homo sapiens) (UniProt Q8IVW4); test: Inhibition of CDKL3 at 1 uM
Cyclin-dependent kinase-like 3 (Homo sapiens), sequence (Q8IVW4 whole entry, looked up): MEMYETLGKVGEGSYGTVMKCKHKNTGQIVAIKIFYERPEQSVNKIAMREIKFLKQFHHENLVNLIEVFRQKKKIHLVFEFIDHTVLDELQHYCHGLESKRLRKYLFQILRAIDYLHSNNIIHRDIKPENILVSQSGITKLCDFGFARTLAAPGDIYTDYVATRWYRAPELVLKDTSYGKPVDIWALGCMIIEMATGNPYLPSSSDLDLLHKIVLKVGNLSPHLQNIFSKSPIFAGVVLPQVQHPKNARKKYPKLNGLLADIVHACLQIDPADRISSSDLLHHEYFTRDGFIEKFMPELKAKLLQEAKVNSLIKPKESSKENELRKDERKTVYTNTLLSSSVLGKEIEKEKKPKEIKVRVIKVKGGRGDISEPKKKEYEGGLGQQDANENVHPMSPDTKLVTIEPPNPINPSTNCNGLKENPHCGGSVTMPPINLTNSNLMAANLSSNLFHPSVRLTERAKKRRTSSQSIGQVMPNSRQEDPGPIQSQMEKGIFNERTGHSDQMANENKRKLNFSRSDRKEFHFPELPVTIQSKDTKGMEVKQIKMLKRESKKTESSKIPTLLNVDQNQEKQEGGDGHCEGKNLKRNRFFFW

[4] = biological target: Cyclin-dependent kinase 18 (Homo sapiens) (UniProt Q07002); test: Inhibition of PCTK3 at 1 uM
Cyclin-dependent kinase 18 (Homo sapiens), sequence (Q07002 whole entry): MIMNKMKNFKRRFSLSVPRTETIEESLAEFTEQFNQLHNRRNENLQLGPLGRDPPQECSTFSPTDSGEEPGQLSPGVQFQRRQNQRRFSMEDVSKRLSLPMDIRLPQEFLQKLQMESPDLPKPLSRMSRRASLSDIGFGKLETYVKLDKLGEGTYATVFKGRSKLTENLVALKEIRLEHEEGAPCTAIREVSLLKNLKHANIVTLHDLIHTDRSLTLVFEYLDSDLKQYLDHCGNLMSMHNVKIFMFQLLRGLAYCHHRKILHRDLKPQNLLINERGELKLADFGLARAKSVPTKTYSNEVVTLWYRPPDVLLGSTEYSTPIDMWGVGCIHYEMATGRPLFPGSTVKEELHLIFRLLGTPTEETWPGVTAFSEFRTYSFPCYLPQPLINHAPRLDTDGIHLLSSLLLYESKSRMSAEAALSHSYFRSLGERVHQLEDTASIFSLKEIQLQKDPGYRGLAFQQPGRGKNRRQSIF

[5] = biological target: Tyrosine-protein kinase FRK (Homo sapiens) (UniProt P42685); test: Inhibition of FRK at 1 uM
Tyrosine-protein kinase FRK (Homo sapiens), sequence (P42685 whole entry): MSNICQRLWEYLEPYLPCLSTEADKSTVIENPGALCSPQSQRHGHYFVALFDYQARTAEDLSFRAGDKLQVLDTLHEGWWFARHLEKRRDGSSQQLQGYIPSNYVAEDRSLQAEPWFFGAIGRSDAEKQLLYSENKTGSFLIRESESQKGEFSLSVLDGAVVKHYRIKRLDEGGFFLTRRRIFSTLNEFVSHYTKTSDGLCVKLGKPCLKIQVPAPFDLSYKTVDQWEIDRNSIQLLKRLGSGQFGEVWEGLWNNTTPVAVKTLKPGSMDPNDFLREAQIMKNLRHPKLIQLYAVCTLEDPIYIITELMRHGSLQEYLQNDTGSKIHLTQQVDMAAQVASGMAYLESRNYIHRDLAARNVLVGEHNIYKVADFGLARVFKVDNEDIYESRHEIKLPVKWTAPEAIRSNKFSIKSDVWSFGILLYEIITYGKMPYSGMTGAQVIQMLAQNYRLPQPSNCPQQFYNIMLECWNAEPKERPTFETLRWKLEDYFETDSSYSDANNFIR
Procedure, shortened: (§2)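 Single-concentration screen on the Ambit KINOMEscan platform, run against a panel of 250–400 kinases. Per-kinase inhibition was also summarized as S(90), the fraction of kinases inhibited by more than 90%.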

[6] = biological target: T1, Serine/threonine-protein kinase BRSK2 (Homo sapiens) (UniProt Q8IWQ3); test: Inhibition of BRSK2 at 1 uM
T1 sequence (whole entry): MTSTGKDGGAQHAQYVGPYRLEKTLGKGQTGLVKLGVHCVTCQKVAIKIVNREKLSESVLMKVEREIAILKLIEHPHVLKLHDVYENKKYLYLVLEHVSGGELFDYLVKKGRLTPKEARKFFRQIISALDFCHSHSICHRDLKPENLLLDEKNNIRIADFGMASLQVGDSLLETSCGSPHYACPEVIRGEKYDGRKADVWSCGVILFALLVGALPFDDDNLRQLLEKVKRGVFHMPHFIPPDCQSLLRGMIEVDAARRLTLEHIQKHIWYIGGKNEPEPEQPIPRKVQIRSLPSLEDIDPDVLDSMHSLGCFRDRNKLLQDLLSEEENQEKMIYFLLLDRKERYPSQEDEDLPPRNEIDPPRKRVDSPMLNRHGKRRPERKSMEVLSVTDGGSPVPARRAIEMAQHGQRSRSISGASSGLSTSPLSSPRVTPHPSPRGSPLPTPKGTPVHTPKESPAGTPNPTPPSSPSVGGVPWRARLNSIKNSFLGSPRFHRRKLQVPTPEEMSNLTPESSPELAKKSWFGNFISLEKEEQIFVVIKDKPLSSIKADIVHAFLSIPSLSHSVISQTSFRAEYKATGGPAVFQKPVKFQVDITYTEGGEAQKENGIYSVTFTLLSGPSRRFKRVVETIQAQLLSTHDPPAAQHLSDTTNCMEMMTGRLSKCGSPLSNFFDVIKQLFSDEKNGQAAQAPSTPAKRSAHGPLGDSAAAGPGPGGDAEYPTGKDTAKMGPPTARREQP
Procedure, shortened: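 Ambit KINOMEscan screen at a single concentration across a 250–400 kinase panel, recorded as percent inhibition. Selectivity was expressed as S(90), the fraction of kinases inhibited >90%.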

[7] = biological target: BDNF/NT-3 growth factors receptor (Homo sapiens) (UniProt Q16620); test: Inhibition of TRKB at 1 uM; procedure, shortened: as §2
BDNF/NT-3 growth factors receptor (Homo sapiens), sequence (Q16620 32-822 limits assumed): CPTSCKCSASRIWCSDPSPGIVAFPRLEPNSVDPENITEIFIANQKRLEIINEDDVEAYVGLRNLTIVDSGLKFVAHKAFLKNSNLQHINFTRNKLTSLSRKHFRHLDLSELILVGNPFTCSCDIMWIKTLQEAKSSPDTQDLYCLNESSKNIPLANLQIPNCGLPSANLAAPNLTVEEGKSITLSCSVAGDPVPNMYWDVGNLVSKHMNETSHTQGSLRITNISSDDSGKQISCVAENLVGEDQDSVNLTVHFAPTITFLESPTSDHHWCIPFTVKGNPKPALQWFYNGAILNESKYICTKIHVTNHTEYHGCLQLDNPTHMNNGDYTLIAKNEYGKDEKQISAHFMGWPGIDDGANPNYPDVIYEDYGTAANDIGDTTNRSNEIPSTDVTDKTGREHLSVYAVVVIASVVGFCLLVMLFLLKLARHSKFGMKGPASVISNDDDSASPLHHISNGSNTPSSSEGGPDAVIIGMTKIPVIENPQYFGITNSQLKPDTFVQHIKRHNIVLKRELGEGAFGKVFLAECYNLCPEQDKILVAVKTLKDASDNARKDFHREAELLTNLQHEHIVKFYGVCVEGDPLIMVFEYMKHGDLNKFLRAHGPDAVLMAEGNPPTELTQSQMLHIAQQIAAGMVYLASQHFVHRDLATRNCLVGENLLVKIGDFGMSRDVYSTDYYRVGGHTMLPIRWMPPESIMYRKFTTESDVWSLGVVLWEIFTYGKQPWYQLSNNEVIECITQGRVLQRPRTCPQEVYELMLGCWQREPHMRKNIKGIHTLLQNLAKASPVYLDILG

[8] = biological target: T2, Mitogen-activated protein kinase 15 (Homo sapiens) (UniProt Q8TD08); test: Inhibition of ERK8 at 1 uM
T2 sequence (whole entry): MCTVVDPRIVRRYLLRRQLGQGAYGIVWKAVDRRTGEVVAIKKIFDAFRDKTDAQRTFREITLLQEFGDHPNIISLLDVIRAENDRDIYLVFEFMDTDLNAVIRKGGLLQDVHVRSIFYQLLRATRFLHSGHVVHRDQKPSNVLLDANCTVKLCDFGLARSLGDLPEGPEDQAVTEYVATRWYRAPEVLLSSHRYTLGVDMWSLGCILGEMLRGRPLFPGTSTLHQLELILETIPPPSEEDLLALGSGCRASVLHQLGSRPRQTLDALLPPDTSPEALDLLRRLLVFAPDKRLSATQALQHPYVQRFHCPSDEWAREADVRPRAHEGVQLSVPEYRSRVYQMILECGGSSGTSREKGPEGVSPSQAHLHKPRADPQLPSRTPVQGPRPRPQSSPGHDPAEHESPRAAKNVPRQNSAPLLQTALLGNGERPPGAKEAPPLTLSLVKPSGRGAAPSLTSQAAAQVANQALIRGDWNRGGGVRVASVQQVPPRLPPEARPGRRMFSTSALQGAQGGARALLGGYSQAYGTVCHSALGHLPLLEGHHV

[9] = biological target: Phosphatidylinositol 4,5-bisphosphate 3-kinase catalytic subunit gamma isoform (Homo sapiens) (UniProt P48736); test: Inhibition of PIK3CG at 1 uM
Phosphatidylinositol 4,5-bisphosphate 3-kinase catalytic subunit gamma isoform (Homo sapiens), sequence (P48736 whole entry, looked up, canonical isoform): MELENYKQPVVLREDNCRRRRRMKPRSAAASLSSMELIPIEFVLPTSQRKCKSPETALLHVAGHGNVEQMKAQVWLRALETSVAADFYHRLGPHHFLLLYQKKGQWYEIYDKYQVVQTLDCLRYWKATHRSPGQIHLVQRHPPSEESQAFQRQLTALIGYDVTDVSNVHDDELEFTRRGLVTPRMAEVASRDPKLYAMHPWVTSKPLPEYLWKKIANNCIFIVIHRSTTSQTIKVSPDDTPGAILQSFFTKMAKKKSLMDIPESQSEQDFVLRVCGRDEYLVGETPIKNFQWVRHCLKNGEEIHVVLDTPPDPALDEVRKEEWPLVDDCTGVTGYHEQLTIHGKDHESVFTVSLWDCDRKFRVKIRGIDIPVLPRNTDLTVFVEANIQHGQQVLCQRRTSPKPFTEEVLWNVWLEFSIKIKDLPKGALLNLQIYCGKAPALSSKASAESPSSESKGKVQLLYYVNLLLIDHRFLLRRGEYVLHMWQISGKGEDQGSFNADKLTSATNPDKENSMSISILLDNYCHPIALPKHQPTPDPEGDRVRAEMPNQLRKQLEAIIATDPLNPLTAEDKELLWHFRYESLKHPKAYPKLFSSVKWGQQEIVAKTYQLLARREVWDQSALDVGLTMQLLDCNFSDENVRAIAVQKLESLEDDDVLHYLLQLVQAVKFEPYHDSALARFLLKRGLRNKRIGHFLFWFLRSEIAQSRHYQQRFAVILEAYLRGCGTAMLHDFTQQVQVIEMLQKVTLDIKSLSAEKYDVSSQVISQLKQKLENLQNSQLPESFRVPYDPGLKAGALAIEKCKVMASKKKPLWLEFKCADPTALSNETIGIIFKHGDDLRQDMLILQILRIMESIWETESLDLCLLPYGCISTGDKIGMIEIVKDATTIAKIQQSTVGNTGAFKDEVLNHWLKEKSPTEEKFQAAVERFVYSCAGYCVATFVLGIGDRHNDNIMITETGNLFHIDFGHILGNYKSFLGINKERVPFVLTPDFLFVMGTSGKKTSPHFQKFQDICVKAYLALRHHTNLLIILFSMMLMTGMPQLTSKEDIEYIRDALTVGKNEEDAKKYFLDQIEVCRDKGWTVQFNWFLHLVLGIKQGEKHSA

[10] = biological target: T3, Ephrin type-B receptor 4 (Homo sapiens) (UniProt P54760); test: Inhibition of EPHB4 at 1 uM; procedure, shortened: as §1
T3 sequence (whole entry): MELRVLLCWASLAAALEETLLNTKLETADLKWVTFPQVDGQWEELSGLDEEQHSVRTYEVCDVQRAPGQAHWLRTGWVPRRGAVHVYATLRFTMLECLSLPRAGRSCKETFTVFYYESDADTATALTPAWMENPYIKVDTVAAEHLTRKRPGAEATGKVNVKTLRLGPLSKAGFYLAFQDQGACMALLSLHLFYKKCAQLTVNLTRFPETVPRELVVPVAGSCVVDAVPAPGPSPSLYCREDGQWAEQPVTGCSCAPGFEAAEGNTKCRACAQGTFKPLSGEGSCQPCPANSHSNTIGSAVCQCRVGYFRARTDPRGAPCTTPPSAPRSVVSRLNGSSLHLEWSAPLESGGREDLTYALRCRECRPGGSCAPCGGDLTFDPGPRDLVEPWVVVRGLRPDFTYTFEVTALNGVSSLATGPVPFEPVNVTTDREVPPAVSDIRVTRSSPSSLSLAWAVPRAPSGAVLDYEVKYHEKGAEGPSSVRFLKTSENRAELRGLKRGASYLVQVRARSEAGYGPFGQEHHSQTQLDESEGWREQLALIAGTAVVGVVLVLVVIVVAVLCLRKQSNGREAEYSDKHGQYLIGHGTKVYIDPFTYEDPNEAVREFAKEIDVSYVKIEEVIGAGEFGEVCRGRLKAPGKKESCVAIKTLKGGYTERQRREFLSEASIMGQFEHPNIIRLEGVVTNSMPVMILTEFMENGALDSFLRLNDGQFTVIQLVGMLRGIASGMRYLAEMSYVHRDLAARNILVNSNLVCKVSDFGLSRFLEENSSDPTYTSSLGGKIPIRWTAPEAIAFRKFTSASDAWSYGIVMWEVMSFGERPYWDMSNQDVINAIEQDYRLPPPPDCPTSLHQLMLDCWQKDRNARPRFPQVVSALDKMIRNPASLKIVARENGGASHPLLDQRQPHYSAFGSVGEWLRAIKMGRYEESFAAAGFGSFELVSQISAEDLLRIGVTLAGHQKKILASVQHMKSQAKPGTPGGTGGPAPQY

[11] = biological target: Dual specificity testis-specific protein kinase 1 (Homo sapiens) (UniProt Q15569); test: Inhibition of TESK1 at 1 uM
Dual specificity testis-specific protein kinase 1 (Homo sapiens), sequence (Q15569 whole entry, looked up): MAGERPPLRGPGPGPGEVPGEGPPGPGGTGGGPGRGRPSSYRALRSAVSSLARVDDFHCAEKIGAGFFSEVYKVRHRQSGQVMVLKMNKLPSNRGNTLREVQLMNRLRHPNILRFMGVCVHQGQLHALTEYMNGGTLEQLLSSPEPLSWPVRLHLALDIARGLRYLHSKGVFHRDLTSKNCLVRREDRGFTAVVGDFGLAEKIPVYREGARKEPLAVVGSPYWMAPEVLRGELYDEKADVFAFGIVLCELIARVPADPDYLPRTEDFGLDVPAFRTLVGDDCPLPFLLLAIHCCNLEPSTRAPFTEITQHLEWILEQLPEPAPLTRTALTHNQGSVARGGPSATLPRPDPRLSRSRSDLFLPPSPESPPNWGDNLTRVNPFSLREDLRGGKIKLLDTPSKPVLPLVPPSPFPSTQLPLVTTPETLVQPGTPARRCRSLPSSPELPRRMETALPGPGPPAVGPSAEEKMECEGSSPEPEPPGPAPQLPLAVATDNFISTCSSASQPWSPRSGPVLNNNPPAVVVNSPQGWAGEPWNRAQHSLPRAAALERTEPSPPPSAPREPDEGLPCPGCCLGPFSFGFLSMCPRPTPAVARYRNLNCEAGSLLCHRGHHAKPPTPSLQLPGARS

Cyclin-dependent kinase 15 (Homo sapiens), sequence (Q96Q40 whole entry): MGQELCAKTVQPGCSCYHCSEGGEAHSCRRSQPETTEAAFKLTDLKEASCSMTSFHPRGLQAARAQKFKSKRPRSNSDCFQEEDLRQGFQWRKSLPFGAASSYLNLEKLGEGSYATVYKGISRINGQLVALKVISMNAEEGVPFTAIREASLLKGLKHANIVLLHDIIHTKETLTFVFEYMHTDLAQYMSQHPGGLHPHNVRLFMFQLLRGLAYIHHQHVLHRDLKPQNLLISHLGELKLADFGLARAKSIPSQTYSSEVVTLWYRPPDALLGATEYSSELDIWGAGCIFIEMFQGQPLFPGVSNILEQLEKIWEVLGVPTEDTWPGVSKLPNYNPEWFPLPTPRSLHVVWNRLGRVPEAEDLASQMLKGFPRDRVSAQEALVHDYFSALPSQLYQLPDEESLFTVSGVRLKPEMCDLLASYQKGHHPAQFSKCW
Dual specificity protein kinase CLK4 (Homo sapiens), sequence (Q9HAZ1 whole entry, looked up): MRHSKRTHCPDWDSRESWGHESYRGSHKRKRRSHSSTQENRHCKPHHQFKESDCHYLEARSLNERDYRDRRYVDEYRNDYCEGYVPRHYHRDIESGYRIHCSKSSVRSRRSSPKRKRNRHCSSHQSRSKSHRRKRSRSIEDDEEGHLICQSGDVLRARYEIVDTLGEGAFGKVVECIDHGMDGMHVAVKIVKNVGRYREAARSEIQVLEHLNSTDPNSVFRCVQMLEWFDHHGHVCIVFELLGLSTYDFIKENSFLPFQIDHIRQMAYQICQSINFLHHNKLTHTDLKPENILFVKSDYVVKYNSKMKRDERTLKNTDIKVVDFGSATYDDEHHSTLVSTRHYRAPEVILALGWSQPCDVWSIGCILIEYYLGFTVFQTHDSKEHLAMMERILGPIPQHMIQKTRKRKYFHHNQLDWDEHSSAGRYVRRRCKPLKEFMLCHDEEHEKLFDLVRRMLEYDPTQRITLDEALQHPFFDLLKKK

Row | inhibition [1] | inhibition [2] | inhibition [3] | inhibition [4] | inhibition [5] | inhibition [6] | inhibition [7] | inhibition [9] | inhibition [10] | inhibition [11] | Structure (SMILES) | inhibition [8]
1 | < 50% | < 50% | < 50% | < 50% | < 50% | < 50% | < 50% | < 50% | < 50% | < 50% | CN1CCN(c2ccc(-c3cnc4c(c3)N(Cc3cc(Cl)ccc3C(F)(F)F)CCN4)cn2)CC1 | < 50%
2 | < 50% | < 50% | < 50% | < 50% | < 50% | < 50% | 76% | < 50% | < 50% | < 50% | CC(=O)N1CCN(c2cc(-c3cnc4c(c3)N(Cc3cc(Cl)ccc3C(F)(F)F)CCN4)ccn2)CC1 | < 50%
3 | < 50% | < 50% | < 50% | < 50% | < 50% | < 50% | 58% | < 50% | < 50% | < 50% | CN1CCN(c2ccc(-c3cnc4c(c3)N(Cc3cc(F)ccc3F)CCN4)cn2)CC1 | < 50%
4 | < 50% | < 50% | < 50% | < 50% | 66% | < 50% | 72% | < 50% | < 50% | < 50% | CN1CCN(c2ccc(-c3cnc4c(c3)N(Cc3c(F)ccc(F)c3Cl)CCN4)cn2)CC1 | < 50%
5 | < 50% | < 50% | < 50% | < 50% | < 50% | < 50% | 72% | < 50% | < 50% | < 50% | CN1CCN(c2ccc(-c3cnc4c(c3)N(Cc3cc(Cl)ccc3Cl)CCN4)cn2)CC1 | < 50%

Further lines, the compound ahead of its results:

Row | Structure (SMILES) | inhibition [1] | inhibition [2] | inhibition [3] | inhibition [4] | inhibition [5] | inhibition [6] | inhibition [7] | inhibition [9] | inhibition [10] | inhibition [11] | inhibition [8]
6 | O=C(O)c1ccc(-c2cnc3c(c2)N(Cc2cc(Cl)ccc2C(F)(F)F)CCN3)cc1 |  | < 50% |  |  | < 50% | < 50% | 65% |  | < 50% | < 50% | 
7 | O=C(c1ccc(-c2cnc3c(c2)N(Cc2cc(Cl)ccc2C(F)(F)F)CCN3)cc1)N1CCC(N2CCCC2)CC1 |  | < 50% |  |  | < 50% | 63.8% | 73.6% |  | < 50% | 88.5% | 
8 | COC1CCN(C(=O)c2ccc(-c3cnc4c(c3)N(Cc3cc(Cl)ccc3C(F)(F)F)CCN4)cc2)CC1 |  | < 50% |  |  | < 50% | < 50% | < 50% |  | < 50% | < 50% | 
9 | FC(F)(F)c1ccc(Cl)cc1CN1CCNc2ncc(-c3ccnc(N4CCNCC4)c3)cc21 | < 50% | < 50% | < 50% | < 50% | < 50% | < 50% | 79% | < 50% | < 50% | < 50% | < 50%
10 | O=C(c1ccc(-c2cnc3c(c2)N(Cc2cc(Cl)ccc2C(F)(F)F)CCN3)cc1)N1CCCCC1 |  | < 50% |  |  | < 50% | < 50% | < 50% |  | < 50% | < 50% | 

From ChEMBL document CHEMBL1165965, “Synthesis and structure-activity relationships of 1,2,3,4-tetrahydropyrido[2,3-b]pyrazines as potent and selective inhibitors of the anaplastic lymphoma kinase” (Bioorg Med Chem, 2010)
